Results: ChEMBL document CHEMBL1152251, “Preparation of (4,4-difluoro-1,2,3,4-tetrahydro-5H-1-benzazepin-5-ylidene)acetamide derivatives as novel arginine vasopressin V(2) receptor agonists” (Bioorg Med Chem, 2008)
Activity calls are given as the source filed them. The calls are words filed in the database; no cut-off is given here.

What was measured:
Vasopressin V2 receptor [1] = molecular target: T1, Vasopressin V2 receptor (Homo sapiens, UniProt P30518); experiment: Displacement of [3H]vasopressin from human vasopressin V2 receptor expressed in CHO cells by microplate scintillation counting; assay type: cell-based
T1 sequence (P30518 whole entry): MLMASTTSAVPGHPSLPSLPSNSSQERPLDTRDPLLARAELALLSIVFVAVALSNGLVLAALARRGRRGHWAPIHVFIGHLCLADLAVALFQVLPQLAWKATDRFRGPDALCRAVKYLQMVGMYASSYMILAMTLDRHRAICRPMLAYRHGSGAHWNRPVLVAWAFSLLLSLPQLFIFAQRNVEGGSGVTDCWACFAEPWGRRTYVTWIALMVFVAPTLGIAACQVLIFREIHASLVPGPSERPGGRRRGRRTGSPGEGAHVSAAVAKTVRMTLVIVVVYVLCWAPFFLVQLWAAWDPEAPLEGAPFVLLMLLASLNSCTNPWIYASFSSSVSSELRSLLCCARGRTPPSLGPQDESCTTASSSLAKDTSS

Vasopressin V2 receptor [2] = molecular target: T1, Vasopressin V2 receptor; experiment: Agonist activity at human vasopressin V2 receptor expressed in CHO cells assessed as cAMP accumulation by HTRF assay; assay type: functional, cell-based
Method in brief: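 Cells kept in α-MEM with 10% FBS, penicillin/streptomycin and 0.1% amethopterin at 37 °C, 5% CO₂, grown to subconfluence, then serum-starved 24 h. Medium changed to α-MEM with 1 mmol/L IBMX and 0.1% BSA, compound added for 10 min at 37 °C. Lysis in PBS/0.2% Triton X-100, cAMP read by HTRF. Triplicate.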

Vasopressin V2 receptor [3] = molecular target: T1, Vasopressin V2 receptor; experiment: Intrinsic activity at human vasopressin V2 receptor expressed in CHO cells assessed as cAMP accumulation by HTRF assay relative to arginine vasopressin; assay type: functional, cell-based
Vasopressin V2 receptor [4] = molecular target: Vasopressin V2 receptor (Rattus norvegicus, UniProt Q00788); experiment: Displacement of [3H]vasopressin from rat vasopressin V2 receptor expressed in CHO cells by microplate scintillation counting; assay type: cell-based
Vasopressin V2 receptor (Rattus norvegicus, UniProt Q00788), sequence (Q00788 whole entry): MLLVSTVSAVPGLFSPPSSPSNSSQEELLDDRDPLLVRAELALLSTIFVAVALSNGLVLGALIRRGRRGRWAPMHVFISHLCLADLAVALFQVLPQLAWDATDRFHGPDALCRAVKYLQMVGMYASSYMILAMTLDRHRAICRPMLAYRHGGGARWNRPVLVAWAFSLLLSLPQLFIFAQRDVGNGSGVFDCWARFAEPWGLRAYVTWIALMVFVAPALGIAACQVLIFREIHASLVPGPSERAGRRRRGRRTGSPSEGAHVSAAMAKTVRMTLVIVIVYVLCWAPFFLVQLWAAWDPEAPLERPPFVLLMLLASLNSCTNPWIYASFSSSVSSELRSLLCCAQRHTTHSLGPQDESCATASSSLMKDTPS

Ki (Vasopressin V2 receptor [1])	EC50 (Vasopressin V2 receptor [2])	Activity (Vasopressin V2 receptor [3])	Activity (Vasopressin V2 receptor [2])	Ki (Vasopressin V2 receptor [4])	Structure (SMILES)
			inactive	0.4 nM	O=C(/C=C1/c2ccccc2N(C(=O)c2ccc(NC(=O)c3ccccc3-c3ccccc3)cc2)CCC1(F)F)NCc1ccccn1
18 nM	> 10000 nM	4.9%			CC(C)c1ccn(-c2ccc(C(=O)N3CCC(F)(F)/C(=C\C(=O)NCc4ccccn4)c4ccccc43)c(Cl)c2)n1

The next lines start with the compound.

Structure (SMILES)	Ki (Vasopressin V2 receptor [1])	EC50 (Vasopressin V2 receptor [2])	Activity (Vasopressin V2 receptor [3])	Activity (Vasopressin V2 receptor [2])	Ki (Vasopressin V2 receptor [4])
CCc1ccn(-c2ccc(C(=O)N3CCC(F)(F)/C(=C\C(=O)NCc4ccccn4)c4ccccc43)c(Cl)c2)n1	21 nM	> 10000 nM	86.8%		
CN1CCN(c2ccc(C(=O)N3CCC(F)(F)/C(=C\C(=O)NCc4ccccn4)c4ccccc43)c(Cl)c2)CC1	170 nM	> 10000 nM	35.5%		
Cc1ccn(-c2ccc(C(=O)N3CCC(F)(F)/C(=C\C(=O)NCc4ccccn4)c4ccccc43)c(Cl)c2)n1					19 nM
